Among the data in PMC3517154 (ChemMedChem, 2011) are IC50, Maximal efficacy and EC50 values, retold here.

The target in one test is T1, PPARγ LBD (Homo sapiens, UniProt P37231).
T1 sequence (P37231 238-503 limits assumed): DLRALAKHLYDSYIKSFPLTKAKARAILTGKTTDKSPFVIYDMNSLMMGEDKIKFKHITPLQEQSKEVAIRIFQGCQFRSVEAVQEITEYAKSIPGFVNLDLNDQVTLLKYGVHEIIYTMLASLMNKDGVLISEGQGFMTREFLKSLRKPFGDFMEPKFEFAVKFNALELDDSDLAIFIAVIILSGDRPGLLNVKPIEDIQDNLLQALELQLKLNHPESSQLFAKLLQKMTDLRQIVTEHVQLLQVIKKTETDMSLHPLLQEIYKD
Description: Fluorescence polarization. The note with it: read-out: FP Assay IC50; recombinant PPARγ LBD, 5 nM Fluoromone Green ligand, 25°C, 2 hours. Type of test: binding. A digest of the protocol: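 Competitive FP binding run per kit instructions. 20 ng recombinant PPARγ LBD plus 5 nM Fluoromone Green probe, mixed with an equal volume of screening buffer holding DMSO or test compound. Incubated 2 h at 25°C. Polarization read at 485 nm excitation and 535 nm emission. Rosiglitazone used as positive competitor. IC50 from dose-response curve fit.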

The next test deals with T2, PPARγ (Homo sapiens, UniProt P37231).
T2 sequence (P37231 1-505): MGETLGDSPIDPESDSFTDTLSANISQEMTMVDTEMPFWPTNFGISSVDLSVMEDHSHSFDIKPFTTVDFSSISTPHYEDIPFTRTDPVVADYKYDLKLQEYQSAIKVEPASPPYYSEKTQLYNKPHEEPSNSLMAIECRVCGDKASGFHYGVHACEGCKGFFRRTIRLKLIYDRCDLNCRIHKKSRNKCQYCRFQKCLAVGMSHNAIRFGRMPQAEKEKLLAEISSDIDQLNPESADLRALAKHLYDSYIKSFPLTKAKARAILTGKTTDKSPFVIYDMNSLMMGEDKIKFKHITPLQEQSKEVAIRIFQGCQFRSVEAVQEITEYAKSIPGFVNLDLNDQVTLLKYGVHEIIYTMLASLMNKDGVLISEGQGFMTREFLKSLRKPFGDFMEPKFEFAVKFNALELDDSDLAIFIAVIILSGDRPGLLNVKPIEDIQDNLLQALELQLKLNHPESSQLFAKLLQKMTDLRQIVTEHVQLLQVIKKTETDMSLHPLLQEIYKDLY
Description: Cell-based PPARγ transactivation assay. The note with it: for Maximal efficacy: compared to the reference full agonist (2, MRL20); for EC50: read-out: Cell-based EC50, Cos-1 cells, 3xPPRE luciferase reporter, full-length PPARγ, 24 h, dose-response. A digest of the protocol:
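Cos-1 cells, trypsinized, bulk reverse-transfected 24 h (FuGene6, lipid:DNA 3:1; DMEM + 10% FBS) with 1.5 μg 3xPPRE luciferase reporter plus 1.5 μg full-length PPARγ (pSport6). Replated at 10,000 cells/well, 4 h at 37°C, 5% CO2. Ten-point serial dilution, 5 μM – 200 pM, in triplicate, then 24 h. One-step luciferase reagent, luminescence read. Activity taken as fold over DMSO. Partial and full agonist controls, DMSO negative. EC50 from curve fit.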

By IC50 is commonly meant the point on the concentration scale where inhibition reaches its midpoint. The EC50 is the concentration at which the effect is half-maximal. In the case of `CCn1cnc2c1c(=O)n(Cc1cccc([N+](=O)[O-])c1)c(=O)n2Cc1ccccc1` [Compound 4], at PPARγ LBD, the IC50 is 0.173 µM. Moreover, at PPARγ, the Maximal efficacy came out at 64.11% and the EC50 came out at 0.181 µM.

On to `Cc1ccc2nc(N3C(=O)C(O)=C(C(=O)c4ccc(C)o4)C3c3ccco3)sc2c1` (stereo not drawn) [Compound 8], for which the IC50 at PPARγ LBD stood at 22 µM. On PPARγ, the Maximal efficacy was determined as 45.76% and the EC50 was 18 µM.

Regarding `CCOc1ccc2nc(N3C(=O)C(O)=C(C(=O)c4ccco4)C3c3ccco3)sc2c1` (stereo not drawn) [Compound 6], the IC50 at PPARγ LBD came out at 3 µM. For the same compound, at PPARγ, the Maximal efficacy amounted to 37.04% and the EC50 stood at 1.2 µM.

On to `COc1ccc(-c2nn(-c3ccccc3)cc2/C=C2/SC(=S)N(CCC(=O)O)C2=O)c(C)c1` [Compound 3], for which, on PPARγ LBD, the IC50 came out at 0.152 µM. Moreover, at PPARγ, the Maximal efficacy is 44.41% and the EC50 was found to be 0.283 µM.

`CC(=O)N1N=C(c2ccccc2)CC1c1cn(Cc2ccccc2)c2ccccc12` (stereo not drawn) [Compound 5]: the IC50 on PPARγ LBD is 2 µM. In addition, at PPARγ, the Maximal efficacy amounted to 44.71% and the EC50 came to 1.2 µM.

Take `COc1ccc2nc(N3C(=O)C(O)=C(C(=O)c4ccco4)C3c3ccc(C)o3)sc2c1` (stereo not drawn) [Compound 7]: the IC50 on PPARγ LBD was 5 µM. Further, at PPARγ, the Maximal efficacy was determined as 41.14% and the EC50 was 5 µM.
